Measured values taken from ChEMBL document CHEMBL4689842, “EUbOPEN Chemogenomics Library wave 1” (2021).

Test system: HEK-293T
Assay: Multiplex assay against HEK293T;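 for Population Tubulin-Different-Phenotype (%): share of the cells with healthy nuclei that show this phenotype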
Format: toxicity, cell-based
Settings: human
How it was run: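 Cells stained live at seeding with Hoechst33342, BioTracker Green Microtubule Cytoskeleton Dye, MitoTracker Red and Annexin V Alexa Fluor 680 were imaged on a CQ1 microscope at 37°C and 5% CO2 after compound addition. Their classification by CellPathfinder machine-learning gating ran from Hoechst high-intensity objects versus normal cells, to healthy, pyknosed or fragmented nuclei among normal cells, to mitotic or apoptotic among pyknosed cells. Tubulin, mitochondrial-mass and membrane-permeability phenotypes are per cents of healthy-nucleus cells.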

[1] = 12 h, 1 µM, compound concentration 1 uM, replicate 1
[2] = 12 h, 1 µM, compound concentration 1 uM, replicate 2
[3] = 12 h, 10 µM, compound concentration 10 uM, replicate 1
[4] = 12 h, 10 µM, compound concentration 10 uM, replicate 2
[5] = 24 h, 1 µM, compound concentration 1 uM, replicate 1
[6] = 24 h, 1 µM, compound concentration 1 uM, replicate 2
[7] = 24 h, 10 µM, compound concentration 10 uM, replicate 1
[8] = 24 h, 10 µM, compound concentration 10 uM, replicate 2

## CNC(=O)c1ccc(Nc2nc(OC3CCCC3)c3c(-c4ccc5nc(C)oc5c4)c[nH]c3n2)c(OC)c1
[1]
  Population Apoptotic (%): 36%
  Population Fragmented Nuclei (%): 20%
  Population Healthy Nuclei (%): 22%
  Population Hoechst High Intensity Objects (%): 22%
  Population Membrane Permeable-Phenotype (%): 19%
  Population Mitochondria Different-Phenotype (%): 28%
  Population Mitotic Cells (%): 63%
  Population Normal (%): 77%
  Population Pyknosed Nuclei (%): 57%
  Population Tubulin-Different-Phenotype (%): 76%
  Total Cell Count: 469
[2]
  Population Apoptotic (%): 37%
  Population Fragmented Nuclei (%): 2%
  Population Healthy Nuclei (%): 77%
  Population Hoechst High Intensity Objects (%): 4%
  Population Membrane Permeable-Phenotype (%): 18%
  Population Mitochondria Different-Phenotype (%): 47%
  Population Mitotic Cells (%): 62%
  Population Normal (%): 95%
  Population Pyknosed Nuclei (%): 19%
  Population Tubulin-Different-Phenotype (%): 94%
  Total Cell Count: 712
[3]
  Population Apoptotic (%): 26%
  Population Fragmented Nuclei (%): 19%
  Population Healthy Nuclei (%): 50%
  Population Hoechst High Intensity Objects (%): 20%
  Population Membrane Permeable-Phenotype (%): 22%
  Population Mitochondria Different-Phenotype (%): 13%
  Population Mitotic Cells (%): 73%
  Population Normal (%): 79%
  Population Pyknosed Nuclei (%): 30%
  Population Tubulin-Different-Phenotype (%): 58%
  Total Cell Count: 532
[4]
  Population Apoptotic (%): 14%
  Population Fragmented Nuclei (%): 3%
  Population Healthy Nuclei (%): 91%
  Population Hoechst High Intensity Objects (%): 5%
  Population Membrane Permeable-Phenotype (%): 13%
  Population Mitochondria Different-Phenotype (%): 27%
  Population Mitotic Cells (%): 85%
  Population Normal (%): 94%
  Population Pyknosed Nuclei (%): 4%
  Population Tubulin-Different-Phenotype (%): 83%
  Total Cell Count: 1205
[5]
  Population Apoptotic (%): 61%
  Population Fragmented Nuclei (%): 28%
  Population Healthy Nuclei (%): 13%
  Population Hoechst High Intensity Objects (%): 25%
  Population Membrane Permeable-Phenotype (%): 10%
  Population Mitochondria Different-Phenotype (%): 54%
  Population Mitotic Cells (%): 38%
  Population Normal (%): 74%
  Population Pyknosed Nuclei (%): 57%
  Population Tubulin-Different-Phenotype (%): 58%
  Total Cell Count: 472
[6]
  Population Apoptotic (%): 43%
  Population Fragmented Nuclei (%): 3%
  Population Healthy Nuclei (%): 80%
  Population Hoechst High Intensity Objects (%): 9%
  Population Membrane Permeable-Phenotype (%): 5%
  Population Mitochondria Different-Phenotype (%): 66%
  Population Mitotic Cells (%): 56%
  Population Normal (%): 90%
  Population Pyknosed Nuclei (%): 15%
  Population Tubulin-Different-Phenotype (%): 78%
  Total Cell Count: 721
[7]
  Population Apoptotic (%): 24%
  Population Fragmented Nuclei (%): 20%
  Population Healthy Nuclei (%): 62%
  Population Hoechst High Intensity Objects (%): 15%
  Population Membrane Permeable-Phenotype (%): 23%
  Population Mitochondria Different-Phenotype (%): 15%
  Population Mitotic Cells (%): 75%
  Population Normal (%): 84%
  Population Pyknosed Nuclei (%): 17%
  Population Tubulin-Different-Phenotype (%): 81%
  Total Cell Count: 481
[8]
  Population Apoptotic (%): 11%
  Population Fragmented Nuclei (%): 10%
  Population Healthy Nuclei (%): 86%
  Population Hoechst High Intensity Objects (%): 5%
  Population Membrane Permeable-Phenotype (%): 17%
  Population Mitochondria Different-Phenotype (%): 11%
  Population Mitotic Cells (%): 88%
  Population Normal (%): 94%
  Population Pyknosed Nuclei (%): 2%
  Population Tubulin-Different-Phenotype (%): 87%
  Total Cell Count: 1423

## Cc1ccc2nc(NCCN)c3ncc(C)n3c2c1.O=C(O)C(F)(F)F.O=C(O)C(F)(F)F
[1]
  Population Apoptotic (%): 29%
  Population Fragmented Nuclei (%): 14%
  Population Healthy Nuclei (%): 67%
  Population Hoechst High Intensity Objects (%): 13%
  Population Membrane Permeable-Phenotype (%): 6%
  Population Mitochondria Different-Phenotype (%): 2%
  Population Mitotic Cells (%): 70%
  Population Normal (%): 86%
  Population Pyknosed Nuclei (%): 18%
  Population Tubulin-Different-Phenotype (%): 3%
  Total Cell Count: 581
[2]
  Population Apoptotic (%): 14%
  Population Fragmented Nuclei (%): 10%
  Population Healthy Nuclei (%): 85%
  Population Hoechst High Intensity Objects (%): 2%
  Population Membrane Permeable-Phenotype (%): 1%
  Population Mitochondria Different-Phenotype (%): 9%
  Population Mitotic Cells (%): 85%
  Population Normal (%): 97%
  Population Pyknosed Nuclei (%): 3%
  Population Tubulin-Different-Phenotype (%): 5%
  Total Cell Count: 1754
[3]
  Population Apoptotic (%): 25%
  Population Fragmented Nuclei (%): 13%
  Population Healthy Nuclei (%): 58%
  Population Hoechst High Intensity Objects (%): 14%
  Population Membrane Permeable-Phenotype (%): 5%
  Population Mitochondria Different-Phenotype (%): 14%
  Population Mitotic Cells (%): 75%
  Population Normal (%): 85%
  Population Pyknosed Nuclei (%): 27%
  Population Tubulin-Different-Phenotype (%): 14%
  Total Cell Count: 591
[4]
  Population Apoptotic (%): 26%
  Population Fragmented Nuclei (%): 5%
  Population Healthy Nuclei (%): 83%
  Population Hoechst High Intensity Objects (%): 5%
  Population Membrane Permeable-Phenotype (%): 1%
  Population Mitochondria Different-Phenotype (%): 27%
  Population Mitotic Cells (%): 73%
  Population Normal (%): 94%
  Population Pyknosed Nuclei (%): 10%
  Population Tubulin-Different-Phenotype (%): 19%
  Total Cell Count: 1004
[5]
  Population Apoptotic (%): 35%
  Population Fragmented Nuclei (%): 14%
  Population Healthy Nuclei (%): 76%
  Population Hoechst High Intensity Objects (%): 6%
  Population Membrane Permeable-Phenotype (%): 5%
  Population Mitochondria Different-Phenotype (%): 3%
  Population Mitotic Cells (%): 64%
  Population Normal (%): 93%
  Population Pyknosed Nuclei (%): 8%
  Population Tubulin-Different-Phenotype (%): 6%
  Total Cell Count: 670
[6]
  Population Apoptotic (%): 5%
  Population Fragmented Nuclei (%): 30%
  Population Healthy Nuclei (%): 67%
  Population Hoechst High Intensity Objects (%): 3%
  Population Membrane Permeable-Phenotype (%): 4%
  Population Mitochondria Different-Phenotype (%): 1%
  Population Mitotic Cells (%): 94%
  Population Normal (%): 96%
  Population Pyknosed Nuclei (%): 1%
  Total Cell Count: 2957
[7]
  Population Apoptotic (%): 38%
  Population Fragmented Nuclei (%): 14%
  Population Healthy Nuclei (%): 60%
  Population Hoechst High Intensity Objects (%): 20%
  Population Membrane Permeable-Phenotype (%): 6%
  Population Mitochondria Different-Phenotype (%): 18%
  Population Mitotic Cells (%): 61%
  Population Normal (%): 79%
  Population Pyknosed Nuclei (%): 25%
  Population Tubulin-Different-Phenotype (%): 12%
  Total Cell Count: 482
[8]
  Population Apoptotic (%): 44%
  Population Fragmented Nuclei (%): 7%
  Population Healthy Nuclei (%): 85%
  Population Hoechst High Intensity Objects (%): 10%
  Population Membrane Permeable-Phenotype (%): 1%
  Population Mitochondria Different-Phenotype (%): 27%
  Population Mitotic Cells (%): 55%
  Population Normal (%): 89%
  Population Pyknosed Nuclei (%): 6%
  Population Tubulin-Different-Phenotype (%): 19%
  Total Cell Count: 858
